From ChEMBL document CHEMBL3045766, “Potent nematicidal activity of phthalaldehyde, salicylaldehyde, and cinnamic aldehyde against Meloidogyne incognita” (J Agric Food Chem, 2013)
Converted amounts (≈) assume the structure as drawn. The source made the active and inactive calls. No cut-off for these calls is given here.

Assays:
[1] = molecular target: T1, Collagen (Meloidogyne javanica) (UniProt O01945); test: Covalent binding to Meloidogyne javanica (root-knot nematode) collagen 3 assessed as compound-protein adduct formation at 15 mM by HPLC-ESI-MS analysis
T1 sequence (whole entry): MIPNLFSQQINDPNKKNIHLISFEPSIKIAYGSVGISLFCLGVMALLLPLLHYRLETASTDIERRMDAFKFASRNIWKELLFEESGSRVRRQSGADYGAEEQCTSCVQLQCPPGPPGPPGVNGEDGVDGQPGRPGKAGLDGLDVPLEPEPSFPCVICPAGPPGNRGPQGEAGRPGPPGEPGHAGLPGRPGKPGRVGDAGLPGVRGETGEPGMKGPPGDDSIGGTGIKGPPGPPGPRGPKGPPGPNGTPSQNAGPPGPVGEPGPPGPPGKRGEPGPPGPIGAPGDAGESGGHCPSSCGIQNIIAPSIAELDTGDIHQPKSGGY
Outline: (§1)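 Aldehyde (final 1, 5 or 15 mM) incubated with probe peptide (0.5 mM) in 100 mM Tris-HCl pH 7.4, 25 °C, dark, 24 h, duplicate; stopped with TFA (0.1% final). Diluted in 0.1% TFA, analysed by HPLC-ESI-MS (C18, TFA water/acetonitrile gradient). Adducts quantified label-free as relative XIC peak area of each derivative versus sum of all derivatives; peptide-only control.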

[2] = molecular target: T1, Collagen (Meloidogyne javanica); test: Covalent binding to Meloidogyne javanica (root-knot nematode) collagen 3 assessed as compound-protein adduct formation at 5 mM by HPLC-ESI-MS analysis; outline: as §1
Meloidogyne incognita [3] = test: Nematicidal activity against second-stage juveniles of Meloidogyne incognita (root-knot nematode) after 1 day by inverted microscopic analysis; type: functional, organism-based; conditions: 24 h
Outline: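 Stocks in methanol, diluted with water/Tween; double-strength solutions mixed 1:1 with 25 J2 per well (methanol ≤1% final), covered, dark, 28 °C, 1 day. Controls: water and water/Tween 0.2%. Paralysis corrected for water-control mortality; five replicates, experiment run twice; EC50 from log-logistic nonlinear regression.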

[4] = molecular target: T1, Collagen (Meloidogyne javanica); test: Covalent binding to Meloidogyne javanica (root-knot nematode) collagen 3 assessed as compound-protein adduct formation at 1 mM by HPLC-ESI-MS analysis; outline: as §1
Meloidogyne incognita [5] = test: Nematicidal activity against second-stage juveniles of Meloidogyne incognita (root-knot nematode) after 1 hr by inverted microscopic analysis; type: functional
Outline: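 J2 motility assay: methanol stocks diluted in water/Tween, mixed 1:1 with 25 J2 per well (methanol ≤1% final), kept covered in dark at 28 °C; paralysis scored at 1 h over a concentration range to give EC100. Water and water/Tween 0.2% controls; five replicates, repeated twice.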

Meloidogyne incognita [6] = test: Nematicidal activity against second-stage juveniles of Meloidogyne incognita (root-knot nematode) assessed as macroscopic fracture on cuticle at […] by scanning electron microscopic analysis; type: functional, organism-based
Outline: (§2)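 J2 juveniles were exposed to the aldehyde, with untreated J2 as negative controls. They were postfixed in 1% osmium tetroxide in 0.1 M cacodylate buffer for 1 h, washed in distilled water, and frozen in slush nitrogen. They were then freeze-dried under vacuum overnight (−70 °C rising to room temperature), sputter-coated with 10 nm gold and imaged by secondary-electron SEM at 15 kV.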

Meloidogyne incognita [7] = test: Nematicidal activity against second-stage juveniles of Meloidogyne incognita (root-knot nematode) assessed as microscopic fracture on cuticle at […] by scanning electron microscopic analysis; type: functional, organism-based; outline: as §2
Meloidogyne incognita [8] = test: Nematicidal activity against second-stage juveniles of Meloidogyne incognita (root-knot nematode) assessed as smooth/stretched cuticle at […] by scanning electron microscopic analysis; type: functional, organism-based; outline: as §2

Row | Structure (SMILES) | EC50 (Meloidogyne incognita [3]) [µg/mL] | EC100 (Meloidogyne incognita [5]) [mg/L] | further results
1 | O=Cc1cccc(C=O)c1 [ISOPHTHALIC DICARBOXALDEHYDE] | 15 (≈ 112 µM) | >100 | Activity [1]: 0%; Activity [2]: 0%; Activity [4]: 1%
2 | C[C@@H]1O[C@@H](O[C@H]2C[C@@H](O)[C@]3(CO)[C@H]4[C@H](O)C[C@]5(C)[C@@H](C6=CC(=O)OC6)CC[C@]5(O)[C@@H]4CC[C@]3(O)C2)[C@H](O)[C@H](O)[C@H]1O [OUABAIN] | > 1000 | >1000 | 
3 | O=Cc1ccco1 [FURFURAL] | 8 (≈ 83.3 µM) | 11 | 
4 | O=Cc1ccccc1[N+](=O)[O-] [2-NITROBENZALDEHYDE] | 120 (≈ 794 µM) | >200 | 
5 | O=Cc1ccc2ccccc2c1 [2-NAPHTHALDEHYDE] | 13 (≈ 83.2 µM) | >75 | 
6 | O=Cc1ccccc1 [BENZALDEHYDE] | > 250 | >100 | Activity [1]: 6%; Activity [2]: 0%; Activity [4]: 0%
7 | CCOP(=O)(SC(C)CC)N1CCSC1=O (configuration not stated) [FOSTHIAZATE] |  | 3 | 
8 | CCCCC/C=C/C=C/C=O | 12 (≈ 78.8 µM) | >20 | Activity (Meloidogyne incognita [6]): Active; Activity (Meloidogyne incognita [7]): inactive; Activity (Meloidogyne incognita [8]): Active
9 | CCCCCCCCCCCCCCCc1ccc(C=O)c(O)c1 | > 1000 | >1000 | 
10 | CC(C)=CCC/C(C)=C/C=O [CITRAL] | 72 (≈ 473 µM) | >250 | 
11 | O=Cc1cccc(C(=O)O)c1 [3-FORMYLBENZOIC ACID] | > 1000 | >1000 | 
12 | Cn1c2cccc(=O)c-2nc2ccccc21 [PYOCYANIN] | 72 (≈ 342 µM) | >250 | 
13 | O=Cc1ccc2c(c1)OCO2 [PIPERONAL] | 44 (≈ 293 µM) | >100 | Activity [2]: 30%; Activity [4]: 5%
14 | COc1ccc(C=O)cc1OC [3,4-DIMETHOXYBENZALDEHYDE] | > 1000 | >1000 | Activity [2]: 70%; Activity [4]: 65%
15 | COC(=O)c1ccccc1O [METHYL SALICYLATE] | > 1000 | >1000 | 
16 | O=Cc1ccc(O)cc1 [4-HYDROXYBENZALDEHYDE] | 75 (≈ 614 µM) | 500 | 
17 | COc1ccccc1C=O [2-METHOXYBENZALDEHYDE] | > 1000 | >1000 | Activity [2]: 77%; Activity [4]: 74%
18 | O=Cc1ccc(O)c(O)c1 [PROTOCATECHUALDEHYDE] | > 1000 | >1000 | Activity [1]: 73%; Activity [2]: 89%; Activity [4]: 72%
19 | Oc1ccccc1O [CATECHOL] | > 500 | >500 | 
20 | COc1cc(C=O)ccc1O [VANILLIN] | > 1000 | >1000 | 
21 | O=Cc1ccccc1O[C@@H]1O[C@H](CO)[C@@H](O)[C@H](O)[C@H]1O [HELICIN] | > 250 | >250 | 
22 | O=CCc1ccccc1 [PHENYLACETALDEHYDE] | 167 (≈ 1390 µM) | 1000 | 
23 | O=C/C=C\c1ccccc1 [CINNAMIC ALDEHYDE] | 12 (≈ 90.8 µM) | >250 | 
24 | CCc1ccc(O)c(C=O)c1 | 53 (≈ 353 µM) | >100 | 
25 | O=Cc1ccccc1O [SALICYLADEHYDE] | 11 (≈ 90.1 µM) | >25 | Activity (Meloidogyne incognita [6]): Active; Activity [2]: 57%; Activity (Meloidogyne incognita [7]): inactive; Activity [4]: 61%; Activity (Meloidogyne incognita [8]): Active
26 | O=C(O)/C=C/c1ccccc1 [CINNAMIC ACID] | > 250 | >250 | 
27 | CC(=O)c1ccc2c(c1)OCO2 [3,4-METHYLENDIOXY ACETOPHENONE] | > 500 | >500 | 
28 | O=Cc1ccccc1C=O [ORTHO-PHTHALALDEHYDE] | 11 (≈ 82 µM) | >50 | 
29 | c1ccc([C@H]2CN3CCSC3=N2)cc1 [LEVAMISOLE] | 4 (≈ 19.6 µM) | >20 | 
30 | O=Cc1cccc(O)c1 [3-HYDROXYBENZALDEHYDE] | 31 (≈ 254 µM) | >250 | 
